Converted amounts (≈) assume the structure as drawn.
What was measured:
Type in all cases: functional
[1] = tested on: Parabacteroides distasonis; test: Antimicrobial activity against Bacteroides distasonis by agar dilution method
How it was run: (§1)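 CLSI agar dilution on enriched brucella agar (5% lysed defibrinated sheep blood, 1 μg/ml vitamin K1), with drug plates made on the test day. Log-phase cells were adjusted to 0.5 McFarland, and about 10^5 CFU/spot was delivered by Steers replicator. Plates were incubated anaerobically at 37°C for 48 h. MIC was the lowest concentration giving a marked growth change versus the control plate. Controls were B. fragilis ATCC 25285 and B. thetaiotaomicron ATCC 29741.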

[2] = tested on: Bacteroides caccae; test: Antimicrobial activity against Bacteroides caccae assessed as resistant isolates by agar dilution method
How it was run: (§2)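 CLSI agar dilution on enriched brucella agar (5% lysed defibrinated sheep blood, 1 μg/ml vitamin K1), plates made on test day. Log-phase inocula adjusted to 0.5 McFarland; about 10^5 CFU/spot by Steers replicator. Incubated anaerobically at 37°C for 48 h. MIC was the lowest concentration giving a marked change in growth versus the drug-free control plate. Resistance rates used CLSI anaerobe breakpoints. Controls were B. fragilis ATCC 25285 and B. thetaiotaomicron ATCC 29741.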

[3] = tested on: Bacteroides caccae; test: Antimicrobial activity against Bacteroides caccae by agar dilution method; how it was run: as §1
[4] = tested on: Parabacteroides distasonis; test: Antimicrobial activity against Bacteroides distasonis assessed as resistant isolates by agar dilution method; how it was run: as §2
[5] = tested on: Bacteroides fragilis; test: Antimicrobial activity against Bacteroides fragilis by agar dilution method; how it was run: as §1
[6] = tested on: Bacteroides fragilis; test: Antimicrobial activity against Bacteroides fragilis assessed as resistant isolates by agar dilution method; how it was run: as §2
[7] = tested on: Bacteroides ovatus; test: Antimicrobial activity against Bacteroides ovatus by agar dilution method; how it was run: as §1
[8] = tested on: Bacteroides ovatus; test: Antimicrobial activity against Bacteroides ovatus assessed as resistant isolates by agar dilution method; how it was run: as §2
[9] = tested on: Bacteroides thetaiotaomicron; test: Antimicrobial activity against Bacteroides thetaiotaomicron by agar dilution method; how it was run: as §1
[10] = tested on: Bacteroides thetaiotaomicron; test: Antimicrobial activity against Bacteroides thetaiotaomicron assessed as resistant isolates by agar dilution method; how it was run: as §2
[11] = tested on: Bacteroides uniformis; test: Antimicrobial activity against Bacteroides uniformis by agar dilution method; how it was run: as §1
[12] = tested on: Bacteroides uniformis; test: Antimicrobial activity against Bacteroides uniformis assessed as resistant isolates by agar dilution method; how it was run: as §2
[13] = tested on: Phocaeicola vulgatus; test: Antimicrobial activity against Bacteroides vulgatus by agar dilution method; how it was run: as §1
[14] = tested on: Phocaeicola vulgatus; test: Antimicrobial activity against Bacteroides vulgatus assessed as resistant isolates by agar dilution method; how it was run: as §2
[15] = tested on: Bacteroides eggerthii; test: Antimicrobial activity against Bacteroides eggerthii by agar dilution method; how it was run: as §1
[16] = tested on: Bacteroides eggerthii; test: Antimicrobial activity against Bacteroides eggerthii assessed as resistant isolates by agar dilution method; how it was run: as §2
[17] = tested on: Parabacteroides merdae; test: Antimicrobial activity against Bacteroides merdae by agar dilution method; how it was run: as §1
[18] = tested on: Parabacteroides merdae; test: Antimicrobial activity against Bacteroides merdae assessed as resistant isolates by agar dilution method; how it was run: as §2
[19] = tested on: Bacteroides nordii; test: Antimicrobial activity against Bacteroides nordii by agar dilution method; how it was run: as §1
[20] = tested on: Bacteroides nordii; test: Antimicrobial activity against Bacteroides nordii assessed as resistant isolates by agar dilution method; how it was run: as §2
[21] = tested on: Clostridioides difficile; test: Antimicrobial activity against Clostridium difficile by agar dilution method
[22] = tested on: Clostridium perfringens; test: Antimicrobial activity against Clostridium perfringens by agar dilution method
[23] = tested on: [Clostridium] innocuum; test: Antimicrobial activity against Clostridium innocuum by agar dilution method
[24] = tested on: [Clostridium] innocuum; test: Antimicrobial activity against Clostridium innocuum assessed as resistant isolates by agar dilution method; details: pooled result: one value given for 4 cell lines, strains, targets or settings
[25] = tested on: Clostridium paraputrificum; test: Antimicrobial activity against Clostridium paraputrificum by agar dilution method
[26] = tested on: Clostridium subterminale; test: Antimicrobial activity against Clostridium subterminale by agar dilution method
[27] = tested on: Clostridium tertium; test: Antimicrobial activity against Clostridium tertium by agar dilution method
[28] = tested on: Finegoldia magna; test: Antimicrobial activity against Finegoldia magna by agar dilution method
How it was run: (§3)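 Gram-positive anaerobes were tested by CLSI agar dilution on brucella agar enriched with 5% lysed defibrinated sheep blood and 1 μg/ml vitamin K1. Inoculum was log-phase growth at 0.5 McFarland, about 10^5 CFU/spot by replicator. Incubation was anaerobic, 37°C, 48 h. MIC was the lowest concentration with a marked growth change versus the drug-free plate. Eubacterium lentum ATCC 43055 was the control, and tests were repeated if it fell outside the CLSI range.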

[29] = tested on: Finegoldia magna; test: Antimicrobial activity against Finegoldia magna assessed as resistant isolates by agar dilution method
How it was run: (§4)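 Agar dilution following CLSI on brucella agar with 5% lysed defibrinated sheep blood and 1 μg/ml vitamin K1, plates made on test day. Log-phase cells at 0.5 McFarland, about 10^5 CFU/spot by Steers replicator, 48 h anaerobic at 37°C. MIC read as the lowest concentration causing a marked growth change versus control. Resistance counted by CLSI anaerobe breakpoints. Eubacterium lentum ATCC 43055 served as control.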

[30] = tested on: Peptoniphilus asaccharolyticus; test: Antimicrobial activity against Peptoniphilus asaccharolyticus by agar dilution method; how it was run: as §3
[31] = tested on: Peptoniphilus asaccharolyticus; test: Antimicrobial activity against Peptoniphilus asaccharolyticus assessed as resistant isolates by agar dilution method; details: pooled result: one value given for 4 cell lines, strains, targets or settings; how it was run: as §4
[32] = tested on: Parvimonas micra; test: Antimicrobial activity against Micromonas micros by agar dilution method; how it was run: as §3
[33] = tested on: Anaerococcus prevotii; test: Antimicrobial activity against Anaerococcus prevotii by agar dilution method; how it was run: as §3
[34] = tested on: Peptostreptococcus sp.; test: Antimicrobial activity against Peptostreptococcus sp. by agar dilution method
How it was run: (§5)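 Log-phase isolates were adjusted to 0.5 McFarland, and about 10^5 CFU/spot was delivered by Steers replicator. Plates were incubated anaerobically at 37°C for 48 h. MIC was the lowest concentration giving a marked growth change versus the control plate. Eubacterium lentum ATCC 43055 was the QC strain, with repeats when out of range.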

[35] = tested on: Cutibacterium acnes; test: Antimicrobial activity against Propionibacterium acnes by agar dilution method; how it was run: as §5
[36] = tested on: Cutibacterium acnes; test: Antimicrobial activity against Propionibacterium acnes assessed as resistant isolates by agar dilution method; how it was run: as §4
[37] = tested on: Propionibacterium; test: Antimicrobial activity against Propionibacterium sp. by agar dilution method; how it was run: as §5
[38] = tested on: Propionibacterium; test: Antimicrobial activity against Propionibacterium sp. assessed as resistant isolates by agar dilution method; how it was run: as §4

CO[C@@]1(NC(=O)Cc2cccs2)C(=O)N2C(C(=O)O)=C(COC(N)=O)CS[C@@H]21 [CEFOXITIN]
MIC50 [1]: 16 µg/mL (≈ 37.4 µM)
MIC90 [1]: 32 µg/mL (≈ 74.9 µM)
Activity [2]: 6.3%
MIC50 [3]: 16 µg/mL (≈ 37.4 µM)
MIC90 [3]: 32 µg/mL (≈ 74.9 µM)
Activity [4]: 6.7%
MIC50 [5]: 16 µg/mL (≈ 37.4 µM)
MIC90 [5]: 32 µg/mL (≈ 74.9 µM)
Activity [6]: 3%
MIC50 [7]: 16 µg/mL (≈ 37.4 µM)
MIC90 [7]: 64 µg/mL (≈ 150 µM)
Activity [8]: 14.3%
MIC50 [9]: 32 µg/mL (≈ 74.9 µM)
MIC90 [9]: 64 µg/mL (≈ 150 µM)
Activity [10]: 10.3%
MIC50 [11]: 16 µg/mL (≈ 37.4 µM)
MIC90 [11]: 64 µg/mL (≈ 150 µM)
Activity [12]: 9.5%
MIC50 [13]: 8 µg/mL (≈ 18.7 µM)
MIC90 [13]: 32 µg/mL (≈ 74.9 µM)
Activity [14]: 3.2%
MIC50 [15]: 16 µg/mL (≈ 37.4 µM)
MIC90 [15]: 32 µg/mL (≈ 74.9 µM)
Activity [16]: 0%
MIC50 [17]: 16 µg/mL (≈ 37.4 µM)
MIC90 [17]: 32 µg/mL (≈ 74.9 µM)
Activity [18]: 0%
MIC50 [19]: 16 µg/mL (≈ 37.4 µM)
MIC90 [19]: 32 µg/mL (≈ 74.9 µM)
Activity [20]: 0%
MIC [21]: > 8 µg/mL
MIC [22]: 1 µg/mL (≈ 2.34 µM)
MIC50 [22]: 1 µg/mL (≈ 2.34 µM)
MIC90 [22]: 4 µg/mL (≈ 9.36 µM)
MIC50 [23]: 64 µg/mL (≈ 150 µM)
MIC90 [23]: 128 µg/mL (≈ 299 µM)
Activity [24]: 55.6%
MIC50 [25]: 64 µg/mL (≈ 150 µM)
MIC90 [25]: > 128 µg/mL
MIC50 [26]: 64 µg/mL (≈ 150 µM)
MIC90 [26]: > 128 µg/mL
MIC50 [27]: 64 µg/mL (≈ 150 µM)
MIC90 [27]: > 128 µg/mL
MIC [28]: 1 µg/mL (≈ 2.34 µM)
MIC50 [28]: 1 µg/mL (≈ 2.34 µM)
MIC90 [28]: 1 µg/mL (≈ 2.34 µM)
Activity [29]: 0%
MIC [30]: 1 µg/mL (≈ 2.34 µM)
MIC50 [30]: 1 µg/mL (≈ 2.34 µM)
MIC90 [30]: 4 µg/mL (≈ 9.36 µM)
Activity [31]: 0%
MIC [32]: 1 µg/mL (≈ 2.34 µM)
MIC50 [32]: 1 µg/mL (≈ 2.34 µM)
MIC90 [32]: 4 µg/mL (≈ 9.36 µM)
MIC [33]: 1 µg/mL (≈ 2.34 µM)
MIC50 [33]: 1 µg/mL (≈ 2.34 µM)
MIC90 [33]: 4 µg/mL (≈ 9.36 µM)
MIC [34]: 1 µg/mL (≈ 2.34 µM)
MIC50 [34]: 1 µg/mL (≈ 2.34 µM)
MIC90 [34]: 4 µg/mL (≈ 9.36 µM)
MIC [35]: 1 µg/mL (≈ 2.34 µM)
MIC50 [35]: 1 µg/mL (≈ 2.34 µM)
MIC90 [35]: 1 µg/mL (≈ 2.34 µM)
Activity [36]: 0%
MIC [37]: 1 µg/mL (≈ 2.34 µM)
MIC50 [37]: 1 µg/mL (≈ 2.34 µM)
MIC90 [37]: 1 µg/mL (≈ 2.34 µM)
Activity [38]: 0%

From ChEMBL document CHEMBL1275561, “In vitro activities of doripenem, a new broad-spectrum carbapenem, against recently collected clinical anaerobic isolates, with emphasis on the Bacteroides fragilis group” (2008)
